ChEMBL document CHEMBL1125571, “Potent inhibitors of platelet aggregation based upon the Arg-Gly-Asp-Phe sequence of fibrinogen. A proposal on the nature of the binding interaction between the Asp-carboxylate of RGDX mimetics and the platelet GP IIb-IIIa receptor” (J Med Chem, 1992)
pIC50: −log10 of the molar value. One block for each compound: values may come before it.

Assays:
[1] = biological target: T1, Integrin alpha-IIb/beta-3 (Homo sapiens, UniProt P05106+P08514); test: Inhibition of Fibrinogen receptor binding; type: protein-complex assay
T1 sequence (P05106 27-788 limits assumed): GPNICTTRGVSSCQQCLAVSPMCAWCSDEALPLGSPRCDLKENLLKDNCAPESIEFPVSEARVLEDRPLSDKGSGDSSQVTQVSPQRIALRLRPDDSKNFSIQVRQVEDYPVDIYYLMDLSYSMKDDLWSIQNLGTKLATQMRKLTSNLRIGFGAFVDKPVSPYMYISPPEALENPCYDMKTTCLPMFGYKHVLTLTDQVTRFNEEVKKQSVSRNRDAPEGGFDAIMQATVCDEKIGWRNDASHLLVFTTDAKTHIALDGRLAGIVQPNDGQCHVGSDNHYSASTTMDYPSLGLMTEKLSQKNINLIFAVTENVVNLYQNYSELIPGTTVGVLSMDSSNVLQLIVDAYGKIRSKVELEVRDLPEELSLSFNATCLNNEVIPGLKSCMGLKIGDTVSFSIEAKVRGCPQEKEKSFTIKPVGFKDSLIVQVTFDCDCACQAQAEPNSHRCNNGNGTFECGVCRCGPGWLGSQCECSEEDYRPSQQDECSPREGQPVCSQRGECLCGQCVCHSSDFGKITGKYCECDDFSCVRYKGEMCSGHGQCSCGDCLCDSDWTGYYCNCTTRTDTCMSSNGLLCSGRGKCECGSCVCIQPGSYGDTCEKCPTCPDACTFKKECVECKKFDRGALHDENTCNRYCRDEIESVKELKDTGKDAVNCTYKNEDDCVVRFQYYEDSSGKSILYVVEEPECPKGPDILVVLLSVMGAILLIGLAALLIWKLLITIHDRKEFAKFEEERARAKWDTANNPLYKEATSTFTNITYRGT
T1 sequence (P08514 32-887 limits assumed): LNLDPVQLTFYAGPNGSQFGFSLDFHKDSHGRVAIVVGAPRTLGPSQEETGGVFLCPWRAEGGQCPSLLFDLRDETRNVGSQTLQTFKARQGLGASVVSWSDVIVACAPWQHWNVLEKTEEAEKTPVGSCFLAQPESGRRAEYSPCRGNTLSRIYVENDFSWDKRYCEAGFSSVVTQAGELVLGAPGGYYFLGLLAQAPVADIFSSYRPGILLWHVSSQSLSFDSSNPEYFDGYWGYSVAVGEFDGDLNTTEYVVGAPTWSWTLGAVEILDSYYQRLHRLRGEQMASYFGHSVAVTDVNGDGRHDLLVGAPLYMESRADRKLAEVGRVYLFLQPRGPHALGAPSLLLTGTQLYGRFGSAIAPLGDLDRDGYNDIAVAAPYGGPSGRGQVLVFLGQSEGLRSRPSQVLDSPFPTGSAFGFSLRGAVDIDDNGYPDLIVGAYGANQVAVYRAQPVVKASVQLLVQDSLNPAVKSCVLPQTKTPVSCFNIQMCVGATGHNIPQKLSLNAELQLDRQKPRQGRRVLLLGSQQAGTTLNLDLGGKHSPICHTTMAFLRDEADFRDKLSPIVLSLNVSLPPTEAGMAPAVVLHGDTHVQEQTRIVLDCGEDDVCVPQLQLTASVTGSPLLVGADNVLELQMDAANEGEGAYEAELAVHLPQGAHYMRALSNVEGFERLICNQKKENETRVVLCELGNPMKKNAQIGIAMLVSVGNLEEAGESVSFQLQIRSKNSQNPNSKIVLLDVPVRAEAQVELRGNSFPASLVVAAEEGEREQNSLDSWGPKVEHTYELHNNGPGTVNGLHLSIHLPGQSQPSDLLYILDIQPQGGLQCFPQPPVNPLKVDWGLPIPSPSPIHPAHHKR
T1 sequence (P08514 891-1039 limits assumed): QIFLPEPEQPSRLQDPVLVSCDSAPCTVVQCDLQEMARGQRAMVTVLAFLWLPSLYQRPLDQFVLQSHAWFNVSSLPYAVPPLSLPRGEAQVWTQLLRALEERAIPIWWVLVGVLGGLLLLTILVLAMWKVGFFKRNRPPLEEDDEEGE

[2] = biological target: T1, Integrin alpha-IIb/beta-3; test: Inhibition of 125 I-Fibrinogen binding to Fibrinogen receptor; type: protein-complex assay
[3] = biological target: T1, Integrin alpha-IIb/beta-3; test: Inhibition of platelet aggregation (PRP) (inactive); type: functional
Summary of the method: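 Aggregation of platelets in platelet-rich plasma was induced with ADP, and inhibition of this aggregation was measured.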

[4] = biological target: T1, Integrin alpha-IIb/beta-3; test: Inhibition of 125 I-Fibrinogen binding to Fibrinogen receptor (inactive); type: protein-complex assay

pIC50 [1]: 4.52
SMILES: N=C(N)NCCCCCCCC(=O)N[C@@H](CC(=O)O)C(=O)NCCc1ccccc1

pIC50 [2]: 5.70
SMILES: N=C(N)NCCCCCCCC(=O)N[C@@H](CC(=O)O)C(=O)N[C@@H](Cc1ccccc1)C1N=NN=N1

pIC50 [1]: 6.22
SMILES: N=C(N)NCCCCCCCC(=O)N[C@@H](CC(=O)O)C(=O)N[C@@H](Cc1ccccc1)C(=O)O

IC50 [3]: Not Active
IC50 [4]: Not Active
SMILES: N=C(N)NCCCCCCCC(=O)N[C@@H](CC1N=NN=N1)C(=O)N[C@@H](Cc1ccccc1)C(=O)O
